Screens: PubChem BioAssay, several laboratories
A selection: hits, their analogues and other compounds. The true share with any hit is near 2.6%.
Platelet DG rel: inhibitors of platelet dense granule secretion, primary screen, cell-based, MLPCN, human platelets | human platelet-rich plasma, SFLLRN dense granule ATP release, luminescence | inhibition, %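 (compounds screened at 7.5 µM in platelet-rich plasma)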 | hit rate 0.22% among 300,000 | AID 1663, 2009;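 active = mean replicate score, as percent of positive control, at or above 50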
SENP8 block-1: human SENP8 protease inhibitors, primary screen, biochemical, fluorescence, Nedd8 protein substrate, uHTS | Sentrin-specific protease 8 (Homo sapiens), Q96LD8 | recombinant SENP8 | inhibition, % at 20 µM | hit rate 0.64% among 360,000 | AID 602440, 2012; in the data active = inhibition mostly above about 40%, no sharp cut-off; inactive = mostly below about 27%
SENP1 inh: human SENP1 catalytic domain inhibitors, primary screen, biochemical, FRET, uHTS | recombinant SENP1 catalytic domain, CyPet-SUMO1-YPet FRET cleavage | AID 624204, 2012 | inhibition, % at 10 µM | hit rate 0.21% among 360,000;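 active = inhibition at least 30% at 10 µM, raw YFP signal under a set limit, fluorescence ratio 0.5 to 1.5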;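 also: 0% = enzyme with DMSO and 100% = no enzyme wells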
Target sequence (Q9P0U3 419-644 limits assumed): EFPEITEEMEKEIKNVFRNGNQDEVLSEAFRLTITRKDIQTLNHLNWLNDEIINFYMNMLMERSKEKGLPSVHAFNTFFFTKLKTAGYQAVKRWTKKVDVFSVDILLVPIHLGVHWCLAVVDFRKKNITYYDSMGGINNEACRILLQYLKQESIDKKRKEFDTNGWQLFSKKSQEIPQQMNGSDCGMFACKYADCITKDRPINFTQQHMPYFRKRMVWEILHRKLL
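Material – human SENP1 catalytic domain · Input – SENP1 enzyme, 20 pM final · Compound dosing – single concentration of 10 µM compound, 0.5% DMSO final · Timing – enzyme reaction for 50 min at room temperature, dark · Measured by – FRET fluorescence in CFP and YFP emission channels · Control set – no-enzyme wells low, DMSO-plus-enzyme wells high control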
SENP6 block: SENP6 protease inhibitors, primary screen, biochemical, luminescence, uHTS | Recombinant SENP6 catalytic domain, aminoluciferin luminescence | inhibition, % at 10 µM | hit rate 1.8% among 330,000 | AID 2599, 2010;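 active = inhibition above about 50% at the single tested dose, limit read from the data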;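 also: plate controls were DMSO wells with enzyme for no effect and DMSO wells lacking enzyme for full effect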
SENP7 inh: SENP7 protease inhibitors, primary screen, biochemical, luminescence, uHTS; hit rate 1.5% among 330,000; recombinant SENP7, Z-RLRGG-aminoluciferin luminescence, 40 min; Sentrin-specific protease 7 (Homo sapiens), Q9BQF6; AID 434973, 2010; inhibition, % at 5 µM;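 active = inhibition above about 50% at the single test dose, limit read from the data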;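 also: plate controls were DMSO with enzyme for no effect and no enzyme buffer wells for full effect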
SENP8 block-2: SENP8 protease inhibitors, primary screen, biochemical, luminescence; hit rate 1.2% among 330,000; AID 2540, 2010; purified SENP8, Z-RLRGG-aminoluciferin cleavage; inhibition, % at 10 µM; Sentrin-specific protease 8 (Homo sapiens), Q96LD8; in the data active = inhibition above about 50%
SENP8 conf: SENP8 protease inhibitors, retest, confirmation, biochemical, luminescence, single concentration; shares compounds with SENP7 inh; Recombinant SENP8, Z-RLRGG-aminoluciferin luminescence, 60 min; inhibition, % at 12.5 µM; hit rate 40% among 6,200;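 active = mean inhibition across replicates above about 50%, limit read from the data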
SENP6 confirm: SENP6 protease inhibitors, confirmation, biochemical, luminescence, single concentration. recombinant SENP6, Z-RLRGG-aminoluciferin luminescence. inhibition, % at 12.5 µM. hit rate 58% among 6,200. shares compounds with SENP7 inh
SENP7 conf: SENP7 protease inhibitors, retest, confirmation, biochemical, luminescence, single concentration; recombinant SENP7, Z-RLRGG-aminoluciferin luminescence, 40 min; AID 488917, 2010; inhibition, % at 12.5 µM; shares compounds with SENP7 inh; hit rate 69% among 6,200
Casp3 select: caspase-3 protease inhibitors, confirmation, selectivity assay for SENP inhibitor project, biochemical, single concentration; purified caspase-3, Z-DEVD-aminoluciferin luminescence, 60 min; shares compounds with SENP7 inh; inhibition, % at 12.5 µM; hit rate 60% among 6,200;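 active = mean inhibition above about 50%, limit read from the data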;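 also: plate controls were enzyme with DMSO for no effect and wells without caspase-3 for full effect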
Target sequence (P42574 28-227 limits assumed): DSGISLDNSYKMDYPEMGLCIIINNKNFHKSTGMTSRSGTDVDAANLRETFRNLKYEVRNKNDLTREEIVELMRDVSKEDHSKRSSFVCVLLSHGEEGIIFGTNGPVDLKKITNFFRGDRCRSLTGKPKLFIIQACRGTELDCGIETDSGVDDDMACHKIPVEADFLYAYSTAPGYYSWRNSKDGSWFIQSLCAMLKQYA
Luc interf: luminescence interference (SENP counter-screen) | shares compounds with SENP7 inh | Pre-incubated SENP8/Z-RLRGG-aminoluciferin, luciferase luminescence interference | inhibition, % at 12.5 µM | hit rate 39% among 6,200 | AID 488919;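 active = mean inhibition above about 50% when retested at one dose, limit read from the data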;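 also: plate controls were DMSO wells with completed reaction for no effect and substrate without enzyme for full effect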
Starred values were filed as active, the others as inactive; . = no result shown.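 The calls were made as follows, unless noted: active = mean inhibition above about 50% in the one-dose retest (limit read from the data); inactive = the rest.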

SMILES	Platelet DG rel	SENP8 block-1	SENP1 inh	SENP6 block	SENP7 inh	SENP8 block-2	SENP8 conf	SENP6 confirm	SENP7 conf	Casp3 select	Luc interf
CN(C)c1ccc(Nc2nc(-c3cccnc3)cs2)cc1	18	24	1	88*	89*	87*	43	78*	96*	92*	32
O=C1c2ccccc2C(=O)C1(CO)c1ccc(OC(F)F)cc1	16	12	1	94*	3	94*	4	98*	103*	96*	57*
O=C(Cc1cccs1)Nc1ccccc1C(=O)O	-1	6	0	63*	31	45	52*	50*	84*	88*	71*
COCc1cc(=O)[nH]c(/N=C(\N)Nc2c(F)cccc2F)n1	-1	15	-1	4	-7	-6	.	.	.	.	.
Cc1ccc(NC2=Nc3ccccc3CS2)cc1	-13	27	1	83*	92*	75*	50	83*	95*	85*	6
Cc1occc1C(=O)Nc1cc(C(C)(C)C)on1	56*	21	-2	96*	97*	93*	93*	95*	102*	97*	95*
COc1ccc(/C=C/C=C2\N=C(SC)SC2=O)cc1	9	25	-14	86*	91*	84*	-3	8	2	3	17
COc1cc(Br)c(CCNC(=O)c2ccco2)cc1OC	1	8	3	-12	4	2	.	.	.	.	.
Cc1cccc(NC(=O)c2n[nH]c([N+](=O)[O-])c2Br)c1C	-5	12	3	97*	85*	94*	94*	97*	102*	96*	95*
CCCN1CCN(C(=O)c2cc3c(s2)-c2ccccc2OC3)CC1	18	-424	-11	71*	56*	65*	80*	80*	92*	84*	79*
O=C(Nc1sc2c(c1C(=O)O)CCCCC2)c1ccco1	-3	-134	2	97*	88*	93*	96*	97*	101*	96*	95*
COc1ccc(/C=N/NC(=O)c2ccc[nH]2)cc1	.	6	1	79*	88*	77*	75*	74*	95*	92*	84*
Cc1ccc(/C=N/NC(=O)c2ccc3c(c2)OCCO3)s1	11	14	1	1	10	11	.	.	.	.	.
O=C(CC1C(=O)NCCN1Cc1ccccc1C(F)(F)F)NC1CCCCCC1 (stereo not given)	2	-33	-20	13	15	1	.	.	.	.	.
CCN1CCN(c2ccc(NC(=O)c3cccc(OCc4ccccc4)c3)cc2)CC1	-5	7	1	56*	24	16	0	-3	8	9	4
COc1ccc(/C=C/C(=O)c2ccccc2)c(OC)c1	1	-53	-61	3	-5	-17	.	.	.	.	.
CCc1ccc(N=Nc2ccc(O)c3[nH]cnc23)cc1	.	33	76*	25	31	28	.	.	.	.	.
CC(=O)c1sc(NC(=O)c2cccs2)nc1C	15	-24	-2	62*	62*	45	14	52*	81*	84*	3
N#C/C(C(N)=O)=c1/ccc2c(c1)N1C3=C(CCCC3)CC3CCCCC31N=2 (stereo not given)	3	.	.	10	0	11	.	.	.	.	.
COc1ccc(C(=O)OCC(=O)Nc2ncc([N+](=O)[O-])s2)cc1OC	.	14	-14	3	8	11	.	.	.	.	.
COc1ccc(-c2ccc3ccccc3n2)cc1	4	-417	2	94*	99*	93*	92*	97*	101*	95*	74*
Nc1ccc2nc(-c3ccc(N)c(Cl)c3)[nH]c2c1	20	-449	-9	60*	34	35	62*	59*	81*	78*	63*
CCN(CC)S(=O)(=O)c1ccc2c(c1)nc(SCC(=O)NCC1CCCO1)n2CC (stereo not given)	3	-4	1	-7	-2	1	.	.	.	.	.
COc1ccc(C(=O)OCC(=O)NC2CC2)cc1S(=O)(=O)Nc1ccc(C)cc1	.	8	1	-12	-9	-3	.	.	.	.	.
CC(=O)N1N=C(c2cccc([N+](=O)[O-])c2)OC1c1ccc(Br)cc1 (stereo not given)	-6	17	0	-13	3	-8	.	.	.	.	.
SMILES	Platelet DG rel	SENP8 block-1	SENP1 inh	SENP6 block	SENP7 inh	SENP8 block-2	SENP8 conf	SENP6 confirm	SENP7 conf	Casp3 select	Luc interf
Cc1ccc(NC(=O)Nc2cccs2)nc1	-4	19	1	-13	-10	-20	.	.	.	.	.
COc1ccc(C(=O)Nc2cccc(NC(C)=O)c2)cc1	.	2	2	.	.	.	.	.	.	.	.
COc1cc(SC)ccc1C(=O)Nc1ccc2c(c1)OCCO2	4	3	0	79*	81*	63*	80*	81*	95*	75*	64*
c1ccc(N2[C@@H]3c4ccccc4C[C@H]2c2ccccc23)cc1	.	37	2	.	.	.	.	.	.	.	.
Cc1ccc2oc(-c3cccc(NC(=O)Cc4cccs4)c3)nc2c1	2	-26	0	1	75*	-11	8	7	-2	-5	-7
OCCCCNc1cccc2ccccc12	10	-309	-7	63*	-6	45	2	20	3	-1	-4
N/C(=N\OC(=O)c1ccc(Cl)c(Cl)c1)c1ccccn1	12	4	-2	85*	95*	68*	36	47	65*	82*	59*
Cc1ccc(-n2nnc(-c3cnc4ccccc4c3)n2)cc1	-1	-5	-11	34	79*	26	13	17	25	46	12
